In the library only some 3.1% were active in any assay of this set; here they are far more common.
GalR3 antag = antagonists of human GalR3. O60755. HEK293 GalR3-CNG cAMP membrane potential fluorescence; galR3 body fused to GalR1 C-terminus. inhibition, % at 3 µM. hit rate 0.44% among 360,000. AID 651719;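 active means inhibition above the screen-wide average plus 3 SD, cut at about 13% in these data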;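 further: forskolin and galanin both at EC90 stimulate the cells; cAMP rise reported by CNG channel membrane potential dye signal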
Target sequence (O60755 1-299 limits assumed): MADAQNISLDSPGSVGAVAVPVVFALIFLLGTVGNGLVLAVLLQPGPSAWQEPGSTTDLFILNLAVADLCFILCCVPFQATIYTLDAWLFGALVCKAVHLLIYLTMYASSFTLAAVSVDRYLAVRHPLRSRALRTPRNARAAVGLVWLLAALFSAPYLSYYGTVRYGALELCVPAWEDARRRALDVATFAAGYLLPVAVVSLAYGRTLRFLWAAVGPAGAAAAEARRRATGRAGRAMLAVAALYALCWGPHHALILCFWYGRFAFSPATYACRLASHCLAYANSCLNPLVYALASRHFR
GPR7 antag = blocks human GPR7 receptor signaling; GPR7-expressing cells, fluorescence antagonist assay; inhibition, % at 4.4 µM; AID 1861; hit rate 1.1% among 290,000; P48145; in the data active means inhibition above about 16%, passing the limit was not always enough;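 further: cells stimulated with the agonist NPW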
Target sequence (P48145 whole entry, looked up): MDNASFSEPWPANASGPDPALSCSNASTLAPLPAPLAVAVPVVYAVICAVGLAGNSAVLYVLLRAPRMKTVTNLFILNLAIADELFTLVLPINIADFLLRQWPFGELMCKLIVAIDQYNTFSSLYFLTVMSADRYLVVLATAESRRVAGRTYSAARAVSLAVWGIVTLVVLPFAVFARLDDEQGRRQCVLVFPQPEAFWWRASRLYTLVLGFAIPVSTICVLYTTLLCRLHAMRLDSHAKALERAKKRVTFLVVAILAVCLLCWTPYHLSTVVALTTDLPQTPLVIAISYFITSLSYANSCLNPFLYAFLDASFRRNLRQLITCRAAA
CHO parental Ca = counter-screen: ATP calcium response change in parental CHO cells; hit rate 0.63% among 330,000; AID 463079; inhibition, % at 5.6 µM; parental CHO-K1, ATP-induced calcium, Fluo-8 fluorescence;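 active means inhibition above that plate's mean sample inhibition plus 3 SD, cut at about 26% in these data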
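Assay system – parental CHO cells · Reagent – ATP stimulus · Detection – intracellular calcium via Fluo-8 no-wash fluorescent dye · Evaluation – percent inhibition of ATP-evoked calcium rise, normalized to controls · Controls – ATP wells versus no-ATP DMSO wells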
OX1R antag-1 = antagonists of human orexin 1 receptor (OX1R). OX1R-expressing cells, FRET antagonist read-out. inhibition, % at 6.6 µM. hit rate 1.8% among 330,000; in the data active means inhibition mostly above about 38%, no sharp cut-off; inactive means mostly below about 40%
OX1R antag-2 = blocks the human orexin 1 receptor | O43613 | CHO/OX1R cells, Fluo-8 calcium fluorescence, orexin A | inhibition, % at 5 µM | hit rate 0.43% among 330,000 | AID 434989;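 active means inhibition above its plate's threshold, mean inhibition of all tested compounds on the plate plus 3 SD, cut at about 37% in these data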
Each line names hits and unclear results; the compound was inactive in the other large screens.

O=C(Nc1cccc(Cl)c1)c1cccc(Oc2ccc([N+](=O)[O-])cc2Cl)c1	none
CN(C)/C=C1\C=C2C(=O)c3ccccc3N2C1=O	CHO parental Ca 50.2, OX1R antag-2 46.5
O=C(NC1CCCC1)C(c1cccnc1)N(CCc1ccccc1)C(=O)c1ccco1 (stereo not given)	OX1R antag-1 57
CC(C)CC1NC(=O)N(CC(=O)Nc2ccc(-c3ccccc3)cc2)C1=O (stereo not given)	none (no result: GPR7 antag)
CCCCNC(=S)Nc1ccc([N+](=O)[O-])cc1	GPR7 antag 23.1
O=C(C1CCN(S(=O)(=O)c2cccc3nsnc23)CC1)N1CCCCC1	OX1R antag-1 44
O=C(CN1CCN(Cc2ccccc2)CC1)N=Nc1c(O)[nH]c2ccccc12	none
O=C(Nc1ccc(OC(F)(F)C(F)F)c(NC(=O)c2ccc(F)cc2)c1)c1ccc(F)cc1	OX1R antag-1 64.8
Cc1nc2cc(-c3ccc(Cl)cc3)nn2c(C)c1CCC(=O)NC(C)c1ccc2c(c1)OCCO2 (stereo not given)	OX1R antag-1 49
Cn1c2ccccc2c2cc(/C=N/NC(=O)c3cc(O)cc(O)c3)ccc21	OX1R antag-1 73.8
CCOc1ccccc1NC(=O)CCNS(=O)(=O)c1cccc2nsnc12	OX1R antag-1 67
CCOC(=O)C1CCCN(C(=O)COc2ccc(S(=O)(=O)N(CC)c3ccccc3)cc2)C1 (stereo not given)	none
COc1ccc(NC(=O)CCNS(=O)(=O)c2cccc3nsnc23)c(OC)c1	OX1R antag-1 73
CCc1ccc(C(=O)Cn2cnc3cc([N+](=O)[O-])ccc3c2=O)cc1	none
Oc1ccccc1-c1cc(-c2cccc(F)c2)n[nH]1	OX1R antag-1 41.1
COc1cc(CNc2ccc(N3CCCCC3)cc2)ccc1OCC(=O)NC(C)(C)C	none
Cc1ccc([C@H]2C(C(=O)O)=CC[C@@H](c3ccc(C)cc3)N2S(=O)(=O)c2ccc(C)cc2)cc1	OX1R antag-1 40.5 (no result: GPR7 antag)
CCN(CC)c1ccc(/C=N\NC(=O)c2cccc3cc[nH]c23)cc1	OX1R antag-1 51.4
Cc1c(C(=O)Nc2ccc3c(c2)OCO3)oc2ccccc12	OX1R antag-1 73
CN(C(=O)Nc1ccccc1)C1CCS(=O)(=O)C1 (stereo not given)	none
COc1ccccc1-c1nc2s/c(=C\c3cccs3)c(=O)n2n1	none
Cc1cc(C)n2ncc(C(=O)O)c2n1	none
CCC(=O)Nc1nnc(S(=O)(=O)N2CCCCCC2)s1	none
CCOC(=O)c1cc2c(=O)n3ccccc3nc2n(Cc2ccco2)c1=NC(=O)c1ccccc1OCC	OX1R antag-1 37.6
O=C(O)c1cc(NC(=O)c2ccc([N+](=O)[O-])cc2)cc(NC(=O)c2ccc([N+](=O)[O-])cc2)c1	none
NS(=O)(=O)c1cccc(C(=O)OCC(=O)NC2CCCc3ccccc32)c1 (stereo not given)	none (no result: GPR7 antag)
COc1ccc2noc3c2c1C(=O)c1ccccc1-3	CHO parental Ca 51, OX1R antag-1 100, OX1R antag-2 51 (no result: GPR7 antag)
COc1ccc(S(=O)(=O)Nc2ccc3c(c2)[C@H]2C[C@H](CC(=O)NCC4CC4)O[C@@H](CO)[C@H]2O3)cc1	none (no result: GPR7 antag, CHO parental Ca, OX1R antag-1, OX1R antag-2)
CC(OC(=O)c1ccccc1Nc1ccc(SC(F)F)cc1)C(N)=O (stereo not given)	CHO parental Ca 47
CCOc1cc(C(=S)N2CCCC2)ccc1OCC(=O)Nc1c(C)cc(C)cc1C	OX1R antag-1 66.3
Cc1nc2ccc(NC(=O)c3cc([N+](=O)[O-])cc([N+](=O)[O-])c3Cl)cc2s1	none
C[C@@H](NC(=O)[C@@H]1CCCN1C(=O)[C@@H]1CCCN1C(=O)c1ccc(Cl)cc1)c1ccccc1	none (no result: GPR7 antag, CHO parental Ca, OX1R antag-1, OX1R antag-2)
Clc1cccc(-c2nc(NCc3cccnc3)c3ccccc3n2)c1	OX1R antag-1 64.3
COc1cc(/C=C/c2ccc3cccc(OC)c3n2)c(OC(C)=O)c([N+](=O)[O-])c1	OX1R antag-1 59
O=c1ccc2ccc(OCc3nnc(-c4ccccc4Br)o3)cc2o1	none
CS(=O)(=O)c1ccc(Sc2nc3ccccc3[nH]2)c([N+](=O)[O-])c1	OX1R antag-1 44
Cc1ccc2ncc(S(=O)(=O)c3ccccc3)c(N3CCCCC3C)c2c1 (stereo not given)	CHO parental Ca 44
O=C1C=CC(O)(c2cc(=O)c3c(O)cc(O)cc3o2)C=C1	none
O=C(Nc1ccccn1)c1ccc2ccccc2c1O	none
CCN(CC)C(=O)C(=O)Nc1ccc(F)c(Cl)c1	none
Oc1cccc(Nc2c3ccccc3nc3ccccc23)c1	none
CCCC(C)NC(=O)CN(Cc1ccco1)S(=O)(=O)c1ccccc1 (stereo not given)	none (no result: GPR7 antag)
COc1ccc(N2CCn3c2nc2c3c(=O)n(CCc3ccccc3)c(=O)n2C)c(OC)c1	none (no result: GalR3 antag, CHO parental Ca, OX1R antag-1, OX1R antag-2)
CC1CCN(c2ccc(-c3cccs3)nn2)CC1	none
COc1ccccc1C1=Nn2c(COc3ccccc3)nnc2SC1	none (no result: GalR3 antag)
COc1ccccc1NC(=O)Nc1nnc(-c2ccco2)s1	OX1R antag-1 32 (no result: GalR3 antag)
Cc1ccc(C(Sc2ccccc2)C(Cn2cncn2)C(=O)c2ccccc2)cc1 (stereo not given)	none
COCCN1C(=O)COc2ccccc2C1C(=O)Nc1c(C)cccc1C (stereo not given)	none (no result: GPR7 antag, CHO parental Ca, OX1R antag-1, OX1R antag-2)
Cc1cccc(N2CCN(S(=O)(=O)c3ccc4c(c3)NC(=O)C(C)S4)CC2)c1C (stereo not given)	none
N#Cc1ccc(NC(=O)Cn2c3[n+](c4ccc(C(F)(F)F)cc42)CCCCC3)cc1	none
CN(C)/C=N/c1ncc(C(=O)c2ccc3ccccc3c2)s1	OX1R antag-1 42.0
O=C(c1cc(F)ccc1F)C1CCCN(C(=O)c2ccc3nccnc3c2)C1 (stereo not given)	none
Cc1ccc(NC(=O)CCSc2nnnn2-c2ccc3c(c2)OCO3)cc1C	OX1R antag-1 70.6
CCOC(=O)c1nc(C)n(-c2ccc(Cl)cc2)n1	none
COc1ccc(CCNC(=O)CN2C(=O)NC3(CCc4ccccc43)C2=O)cc1 (stereo not given)	none (no result: GPR7 antag)
OC(CNCC(c1ccc(Cl)cc1Cl)c1c[nH]c2ccccc12)c1ccccc1 (stereo not given)	CHO parental Ca 33
C=CCNC(=O)c1cccc2c1C(=O)c1ccc(N3CCOCC3)cc1S2(=O)=O	OX1R antag-1 64 (no result: GPR7 antag)
CC(C)(C)c1ccc(OCC(=O)N(c2ccccn2)C2CCCCC2)cc1	CHO parental Ca 52
COc1cccc(CNC(=O)[C@@H]2CCCN2C(=O)[C@@H]2CCCN2C(=O)c2cccc(OC)c2)c1	none (no result: GPR7 antag, CHO parental Ca, OX1R antag-1, OX1R antag-2)
CCOC(=O)c1c(C)oc2c1c(C(c1cccnc1)N1CCOCC1)c(O)c1ccccc12 (stereo not given)	OX1R antag-1 72.7
COc1ccc(NC(=O)c2cc3c(=O)n(C)c4ccccc4c3n2C)cc1OC	OX1R antag-1 43 (no result: GalR3 antag)
Cn1cc2cccc([N+](=O)[O-])c2n1	OX1R antag-1 73.9
COc1ccccc1N=Nc1nc(-c2ccccc2)c(-c2ccccc2)[nH]1	OX1R antag-1 65.9
O=C(N/N=C/c1ccc(F)cc1)c1ccccc1	none
Cc1ccc(C(C)C)c(OCC(=O)Nc2ccccc2N2CCN(C)CC2)c1	none
CCOc1cc(C(=S)N2CCCC2)ccc1OC	none
CC1(CCc2ccccc2)NC(=O)N(CC(=O)Nc2ccc(OC(F)F)cc2)C1=O (stereo not given)	none (no result: GPR7 antag)
CCn1c(-c2ccc(N)cc2)nc2ccccc21	none
O=C1c2ccccc2C(=O)N1CCc1nc2ccccc2c(=O)n1-c1ccccn1	OX1R antag-1 62
CC(C)[C@H](NC(=O)[C@H](C)NC(=O)OC(C)(C)C)C(=O)N1CCC2CCN(Cc3ccccc3)CC21 (stereo not given in full)	none (no result: GPR7 antag, CHO parental Ca, OX1R antag-1, OX1R antag-2)
